Screens (PubChem)
VIM-2 inhibitor: inhibitors of Pseudomonas aeruginosa VIM-2 metallo-beta-lactamase | purified VIM-2, nitrocefin hydrolysis, epi-absorbance fluorescence | inhibition, % at 5.6 µM | 290,000 tested, 0.89% active | AID 1527;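 active means inhibition above the mean of all tested compounds plus 3 SD, cutoff set per screening run, cut at about 7.5% in these data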;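 further: red hydrolysis product quenches plate fluorescence so inhibitors raise well fluorescence; 0% = enzyme with DMSO and 100% = DMSO without enzyme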
MEKK2mut PB1 HTS: signal of MEK5 binding to mutant human MEKK2 PB1 domain. bead flow cytometry, Alexa488-MEK5 binding to MEKK2 mutant. percent response, % at 10 µM. 290,000 tested, 0.35% active. AID 1530; in the data active means percent response above about 24%, passing the limit was not always enough
MEKK3 PB1 HTS: modulators (inhibitors or enhancers) of MEK5 binding to human MEKK3 PB1 domain | bead-based flow cytometry, Alexa488-MEK5 binding to MEKK3; actives lie on both sides; 0 = blocked by unlabeled MEK5, 100 = vehicle | binding response (% of control), % at 10 µM | Q99759 | 290,000 tested, 1.4% active;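 active means binding response more than 3 SD above or below the average of its plate-row segment, actives on both sides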;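 further: Alexa488 bead fluorescence after subtracting the streptavidin-only scavenger bead signal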
Target sequence (Q99759 whole entry, looked up, the tested form may be a part): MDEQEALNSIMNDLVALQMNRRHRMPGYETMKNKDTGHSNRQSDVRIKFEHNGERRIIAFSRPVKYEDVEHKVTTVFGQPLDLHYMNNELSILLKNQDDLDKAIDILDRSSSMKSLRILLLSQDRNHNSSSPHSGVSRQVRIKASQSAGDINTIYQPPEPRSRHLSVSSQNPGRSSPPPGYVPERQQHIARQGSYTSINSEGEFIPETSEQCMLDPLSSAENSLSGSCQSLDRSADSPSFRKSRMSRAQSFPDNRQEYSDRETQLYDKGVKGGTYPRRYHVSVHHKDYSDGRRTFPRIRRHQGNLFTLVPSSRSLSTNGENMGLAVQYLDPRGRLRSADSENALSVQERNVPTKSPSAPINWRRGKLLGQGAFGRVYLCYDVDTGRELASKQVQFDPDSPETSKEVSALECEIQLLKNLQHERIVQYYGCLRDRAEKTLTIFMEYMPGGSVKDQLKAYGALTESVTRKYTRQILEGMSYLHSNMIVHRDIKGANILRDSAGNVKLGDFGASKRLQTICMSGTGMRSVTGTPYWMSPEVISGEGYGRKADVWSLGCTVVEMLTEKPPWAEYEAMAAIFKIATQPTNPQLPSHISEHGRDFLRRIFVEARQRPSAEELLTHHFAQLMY
MEKK2wt PB1 HTS: raises or lowers MEK5 binding to wildtype human MEKK2 PB1 domain. 290,000 tested, 1.1% active. binding response (% of control), % at 10 µM. bead flow cytometry, Alexa488-MEK5 binding to MEKK2 WT; actives lie on both sides; in the data active means binding response below about 67% or above about 130%
IMP-1 inhibitor: blocks Pseudomonas aeruginosa IMP-1 metallo-beta-lactamase | purified IMP-1, nitrocefin hydrolysis, epi-absorbance fluorescence | inhibition, % at 5.6 µM | 290,000 tested, 0.45% active;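 active means inhibition above the mean plus 3 SD of all compounds in the same screening run, cut at about 4.5% in these data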;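 further: 0% = IMP-1 with DMSO and 100% = DMSO wells lacking enzyme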
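System: purified recombinant IMP-1 beta-lactamase. Medium: Zinc- and detergent-supplemented HEPES buffer, pH 7.1. Compound: one 5.6 µM dose […]. Schedule: 15 min preincubation plus 25 min reaction at 25 °C. Technique: Epi-absorbance fluorescence, 480 nm excitation, 530 nm emission.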
Starred values were filed as active, the others as inactive. Sampled rows, rich in hits. Any-hit rate of the full collection: about 3.4%.

Results for COc1ccc(-c2nn(-c3ccccc3)cc2/C=N/O)cc1OC ?
VIM-2 inhibitor: -1; MEKK2mut PB1 HTS: -1; MEKK3 PB1 HTS: 93; MEKK2wt PB1 HTS: 96; IMP-1 inhibitor: -2

Results for O=C(CSc1cc(Cl)ccc1Cl)NCCCn1ccnc1 ?
VIM-2 inhibitor: -1; MEKK2mut PB1 HTS: 26*; MEKK3 PB1 HTS: 105; MEKK2wt PB1 HTS: 125; IMP-1 inhibitor: -4

How did COc1ccccc1-c1n[nH]c(=S)n1N do in these assays?
VIM-2 inhibitor: 1; MEKK2mut PB1 HTS: -1; MEKK3 PB1 HTS: 104; MEKK2wt PB1 HTS: 106; IMP-1 inhibitor: -3

Results for CCC(=O)Nc1ccc(C(=O)CSc2nnc(-c3ccccc3F)n2C2CC2)cc1 ?
VIM-2 inhibitor: 2; MEKK2mut PB1 HTS: -3; MEKK3 PB1 HTS: 94; MEKK2wt PB1 HTS: 102; IMP-1 inhibitor: 5.5*

How did Cc1sc(NC(=O)c2ccccc2F)c(CN2CCCCC2)c1C do in these assays?
VIM-2 inhibitor: -2; MEKK2mut PB1 HTS: -1; MEKK3 PB1 HTS: 96; MEKK2wt PB1 HTS: 96; IMP-1 inhibitor: -4

How did COc1cccc(NC(=O)CSc2nc3c(sc4ccccc43)c(=O)n2CCCN2CCCC2)c1 do in these assays?
VIM-2 inhibitor: 3; MEKK2mut PB1 HTS: 21; MEKK3 PB1 HTS: 110; MEKK2wt PB1 HTS: 179*; IMP-1 inhibitor: -2

Results for O=C1c2ccccc2C(=O)N1CC(O)CN1CCOCC1 (stereo not drawn) ?
VIM-2 inhibitor: -3; MEKK2mut PB1 HTS: 6; MEKK3 PB1 HTS: 105; MEKK2wt PB1 HTS: 98; IMP-1 inhibitor: -2

Results for COc1ccc2nc(N3C(=O)CC(C(C)c4ccccc4)C3=O)sc2c1 (stereo not drawn) ?
VIM-2 inhibitor: 4; MEKK2mut PB1 HTS: 22; MEKK3 PB1 HTS: 106; MEKK2wt PB1 HTS: 93; IMP-1 inhibitor: 7.9*

How did CCOc1ccccc1OCc1nn2c(COc3ccccc3)nnc2s1 do in these assays?
VIM-2 inhibitor: -4; MEKK2mut PB1 HTS: 4; MEKK3 PB1 HTS: 101; MEKK2wt PB1 HTS: 99; IMP-1 inhibitor: -3

How did CCc1cc(=O)oc2cc(OCC(=O)NCCCn3ccnc3)ccc12 do in these assays?
VIM-2 inhibitor: 11*; MEKK2mut PB1 HTS: 10; MEKK3 PB1 HTS: 106; MEKK2wt PB1 HTS: 108; IMP-1 inhibitor: -2

How did CCOc1cc(/C=C2\SC(=O)N(c3ccc(O)cc3)C2=O)ccc1O do in these assays?
VIM-2 inhibitor: 10*; MEKK2mut PB1 HTS: -3; MEKK3 PB1 HTS: 97; MEKK2wt PB1 HTS: 92; IMP-1 inhibitor: -2

How did CCOc1ccccc1Nc1ncnc2ccc(Br)cc12 do in these assays?
VIM-2 inhibitor: 2; MEKK2mut PB1 HTS: 1; MEKK3 PB1 HTS: 102; MEKK2wt PB1 HTS: 101; IMP-1 inhibitor: -2

Results for COc1ccc(-c2noc(CN(C)Cc3ccccc3)n2)c(OC)c1OC ?
VIM-2 inhibitor: -2; MEKK2mut PB1 HTS: 9; MEKK3 PB1 HTS: 106; MEKK2wt PB1 HTS: 108; IMP-1 inhibitor: 0

Results for O=C(COC(=O)CCS(=O)(=O)c1ccc(Cl)cc1)NCCc1ccccc1 ?
VIM-2 inhibitor: -1; MEKK2mut PB1 HTS: 13; MEKK3 PB1 HTS: 104; MEKK2wt PB1 HTS: 115; IMP-1 inhibitor: -1

Results for CCOc1ccc(N=Cc2c(C)[nH]n(-c3nc4ccccc4[nH]3)c2=O)cc1 ?
VIM-2 inhibitor: -3; MEKK2mut PB1 HTS: -1; MEKK3 PB1 HTS: 93; MEKK2wt PB1 HTS: 103; IMP-1 inhibitor: 7.2*

What do the screens show for `COc1ccccc1NS(=O)(=O)c1cccc(C(=O)N/N=C/c2ccccc2OCC(=O)O)c1`?
VIM-2 inhibitor: -4; MEKK2mut PB1 HTS: -4; MEKK3 PB1 HTS: 100; MEKK2wt PB1 HTS: 98; IMP-1 inhibitor: -3

Results for Cn1c2ccccc2c2nnc(SCC(N)=O)nc21 ?
VIM-2 inhibitor: 8.0*; MEKK2mut PB1 HTS: -7; MEKK3 PB1 HTS: 99; MEKK2wt PB1 HTS: 98; IMP-1 inhibitor: -3

How did Cn1c(SCC(=O)O)nc2ccccc2c1=O do in these assays?
VIM-2 inhibitor: 11*; MEKK2mut PB1 HTS: -5; MEKK3 PB1 HTS: 100; MEKK2wt PB1 HTS: 95; IMP-1 inhibitor: 0

How did NC(=S)Nc1ccc(S(=O)(=O)c2ccc(NC(N)=S)cc2)cc1 do in these assays?
VIM-2 inhibitor: -5; MEKK2mut PB1 HTS: 1; MEKK3 PB1 HTS: 101; MEKK2wt PB1 HTS: 100; IMP-1 inhibitor: 11*

How did CSc1nc(N2CCOCC2)c2sccc2n1 do in these assays?
VIM-2 inhibitor: 8.1*; MEKK2mut PB1 HTS: 0; MEKK3 PB1 HTS: 101; MEKK2wt PB1 HTS: 97; IMP-1 inhibitor: -1

What do the screens show for `CCCc1cc(NCCN(C)C)n2c(nc3ccccc32)c1C#N`?
VIM-2 inhibitor: 8.3*; MEKK2mut PB1 HTS: 6; MEKK3 PB1 HTS: 112; MEKK2wt PB1 HTS: 116; IMP-1 inhibitor: -4

What do the screens show for `Cc1ccc(OCCCCn2cnc3ccccc32)c(C)c1`?
VIM-2 inhibitor: -2; MEKK2mut PB1 HTS: -5; MEKK3 PB1 HTS: 100; MEKK2wt PB1 HTS: 98; IMP-1 inhibitor: 6.6*

What do the screens show for `CN(CCNC(=O)CN1C(=O)CSc2ccc(S(=O)(=O)N3CCCC3)cc21)Cc1ccccc1`?
VIM-2 inhibitor: -2; MEKK2mut PB1 HTS: 6; MEKK3 PB1 HTS: 101; MEKK2wt PB1 HTS: 107; IMP-1 inhibitor: -3

Results for Nc1ccc(-c2c3ccccc3nc3ccccc23)cc1 ?
VIM-2 inhibitor: 9.6*; MEKK2mut PB1 HTS: -2; MEKK3 PB1 HTS: 98; MEKK2wt PB1 HTS: 101; IMP-1 inhibitor: -1

How did Cc1c(OCC(=O)C(C)(C)C)ccc2c3c(c(=O)oc12)CCCC3 do in these assays?
VIM-2 inhibitor: 5; MEKK2mut PB1 HTS: 5; MEKK3 PB1 HTS: 108; MEKK2wt PB1 HTS: 112; IMP-1 inhibitor: -4

How did O=S(=O)(NC1CCCCC1Sc1ncccn1)c1ccccc1 (stereo not drawn) do in these assays?
VIM-2 inhibitor: -1; MEKK2mut PB1 HTS: -1; MEKK3 PB1 HTS: 100; MEKK2wt PB1 HTS: 102; IMP-1 inhibitor: -1

How did O=C(O)c1cc(-n2nnnc2SCc2ccccc2F)ccc1Cl do in these assays?
VIM-2 inhibitor: 10*; MEKK2mut PB1 HTS: 6; MEKK3 PB1 HTS: 102; MEKK2wt PB1 HTS: 99; IMP-1 inhibitor: -2

How did CCOC(=O)C1CCN(C2=NC(=O)/C(=C/c3ccc(Cl)cc3)S2)CC1 do in these assays?
VIM-2 inhibitor: 1; MEKK2mut PB1 HTS: -1; MEKK3 PB1 HTS: 102; MEKK2wt PB1 HTS: 101; IMP-1 inhibitor: 4.9*

Results for Cc1cc(Cl)cc2c(N=Nc3ccccc3C(=O)O)c(O)[nH]c12 ?
VIM-2 inhibitor: -4; MEKK2mut PB1 HTS: 1; MEKK3 PB1 HTS: 98; MEKK2wt PB1 HTS: 96; IMP-1 inhibitor: -3

What do the screens show for `CCOC(=O)/C(C)=C1\NC(C)(C)Cc2ccccc21`?
VIM-2 inhibitor: 1; MEKK2mut PB1 HTS: -3; MEKK3 PB1 HTS: 96; MEKK2wt PB1 HTS: 96; IMP-1 inhibitor: 2

How did C=CCN(C(=O)c1csnn1)C(C(=O)NC1CCCCC1)c1ccc(Cl)cc1 (stereo not drawn) do in these assays?
VIM-2 inhibitor: -2; MEKK2mut PB1 HTS: -3; MEKK3 PB1 HTS: 98; MEKK2wt PB1 HTS: 96; IMP-1 inhibitor: 0
